Data published in ChEMBL document CHEMBL1144418, “Structure-activity relationships of fluorinated lysophosphatidic acid analogues” (J Med Chem, 2005).

Target: T1, Lysophosphatidic acid receptor 3 (Homo sapiens, UniProt Q9UBY5)
T1 sequence (Q9UBY5 whole entry): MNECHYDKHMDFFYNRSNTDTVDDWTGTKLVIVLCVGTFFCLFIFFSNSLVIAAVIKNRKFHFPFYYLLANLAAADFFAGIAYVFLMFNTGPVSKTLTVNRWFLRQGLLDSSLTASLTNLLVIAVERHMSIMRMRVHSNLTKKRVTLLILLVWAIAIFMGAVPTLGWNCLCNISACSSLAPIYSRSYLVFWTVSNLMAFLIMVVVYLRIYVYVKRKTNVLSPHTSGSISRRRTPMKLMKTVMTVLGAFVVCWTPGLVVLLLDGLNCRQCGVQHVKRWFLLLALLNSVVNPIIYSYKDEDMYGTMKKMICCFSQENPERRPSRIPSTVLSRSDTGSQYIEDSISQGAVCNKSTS
Test: Agonistic activity as increased intracellular calcium level by human LPA3 receptor expressed in Sf9 cells
Format: functional
Procedure, shortened: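 Sf9 insect cells infected with baculovirus encoding human LPA3, harvested 48 h post-infection, washed in MES-buffered saline (pH 6.2, 0.1% fatty acid-free BSA, 10 mM CaCl2), loaded with Fura-2 AM 45 min, resuspended at 10^6 cells/mL; ligand-evoked fluorescence at 27 °C in quartz cuvettes, excitation 340/380 nm, emission 500 nm, recorded before and after ligand addition; EC50 from concentration-response.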

| Structure (SMILES) | EC50 [µM] |
| --- | --- |
| CCCCCCCC/C=C/CCCCCCCC(=O)OC[C@@H](O)CC(F)P(=O)(O)O (stereo partly drawn) | 0.0005 |
| CCCCCCCC/C=C/CCCCCCCC(=O)OC(CF)COP(=O)(O)O (single isomer, unassigned; form 2) | ~0.2 |
| CCCCCCCC/C=C/CCCCCCCC(=O)OC[C@@H](O)CC(F)(F)P(=O)(O)O | 0.5 |
| CCCCCCCC/C=C/CCCCCCCC(=O)OC[C@@H](F)COP(=O)(O)O | > 10 |
| CCCCCCCC/C=C/CCCCCCCC(=O)OC[C@H](O)CC(F)P(=O)(O)O (stereo partly drawn) | 0.5 |
| CCCCCCCCCCCCCCCC(=O)OCC(O)COP(=O)(O)O (stereo not drawn) [PALMITOYL] | > 10 |
| CCCCCCCC/C=C/CCCCCCCC(=O)O[C@H](COC)CC(F)P(=O)(O)O (stereo partly drawn) | 0.005 |
| CCCCCCCC/C=C/CCCCCCCC(=O)OC[C@H](F)COP(=O)(O)O | ~1 |
| CCCCCCCCCCCCCCCC(=O)OC[C@H](CC(F)P(=O)(O)O)OC (stereo partly drawn) | > 10 |
| CCCCCCCCCCCCCCCC(=O)O[C@H](COP(=O)(O)O)CC(F)F | > 10 |
| CCCCCCCC/C=C/CCCCCCCC(=O)O[C@H](COP(=O)(O)O)CC(F)F | > 10 |
| CCCCCCCCCCCCCCCC(=O)OC[C@H](F)COP(=O)(O)O | > 10 |
| CCCCCCCCCCCCCCCC(=O)O[C@H](COP(=O)(O)O)C(F)F | > 10 |
| CCCCCCCC/C=C/CCCCCCCC(=O)O[C@H](COC)COP(O)(O)=S | ~5 |
| CCCCCCCCCCCCCCCC(=O)OC[C@H](O)CC(F)P(=O)(O)O (stereo partly drawn) | > 10 |
| CCCCCCCC/C=C/CCCCCCCC(=O)OC(CF)COP(=O)(O)O (single isomer, unassigned; form 1) | ~0.01 |
| CCCCCCCC/C=C/CCCCCCCC(=O)OC[C@H](O)CC(F)(F)P(=O)(O)O | ~1 |
| CCCCCCCCCCCCCCCC(=O)OC[C@@H](O)CC(F)P(=O)(O)O (stereo partly drawn) | 0.02 |
| CCCCCCCCCCCCCCCC(=O)O[C@H](COC)CC(F)P(=O)(O)O (stereo partly drawn) | ~10 |
| CCCCCCCCCCCCCCCC(=O)OC[C@@H](F)COP(=O)(O)O | > 10 |
| CCCCCCCC/C=C/CCCCCCCC(=O)OC[C@H](CC(F)P(=O)(O)O)OC (stereo partly drawn) | 0.02 |
| CCCCCCCCCCCCCCCC(=O)OC(CF)COP(=O)(O)O (single isomer, unassigned) | ~3 |
| CCCCCCCC/C=C/CCCCCCCC(=O)O[C@H](COP(=O)(O)O)C(F)F | > 10 |
